Screening results deposited in PubChem BioAssay by several laboratories.
MC4R antag cAMP – antagonists of human melanocortin 4 receptor (MC4R); P32245; MC4R-expressing cells, MTII-stimulated cAMP, LANCE TR-FRET; inhibition, % at 6.5 µM; actives 0.48% (n = 360,000);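 active = inhibition above its plate's cutoff, the mean of tested wells on that plate plus 3 SD, cut at about 29% in these data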
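Assay system: human MC4R-expressing U2OS cells; reagent: Melanotan II stimulation of cells; dosing: 6.5 µM single dose; timing: compound 30 min, challenge 1 h, detection 1 h; signal: TR-FRET cAMP assay; replicates: one well per compound, no replicates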
T cell HTS – T cell immune modulators affecting CD8 T cell-vesicle binding | 2C CD8+ T cell-vesicle binding, flow cytometry; hits give low values | response (vesicle binding), % at 7 µM | actives 0.068% (n = 330,000);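 active = response, share of CD8 T cells binding vesicles, and their 90th percentile fluorescence all below set limits, cut at about 80% in these data, passing the limit was not always enough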;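 note: values below 100% mean blocked vesicle binding to the CD8+ T cells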
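Assay system: 2C TCR transgenic mouse naive CD8+ T cells, MACS-purified | Read-out: CD8+ gate FL2 mean fluorescence as % of same-row positive control | Signal: High-throughput flow cytometry with anti-B7-1 and anti-CD8 staining | Timing: Binding step 1.5 h, 37 °C, antibody labelling 20 min, ice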
MC4R ag barr – activates human MC4R beta-arrestin recruitment | activation, % at 8.9 µM | P32245 | actives 0.98% (n = 360,000) | U2OS MC4R beta-arrestin complementation, luminescence; percent of melanotan II response, DMSO zero;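 active = activation above a per-plate cutoff, the mean activation of sample wells on that plate plus 3 SD, cut at about 8% in these data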
EP2 mod – EP2 receptor (human) modulation; P43116; EP2-expressing cells, cAMP HTRF FRET, PGE2 co-stimulation; induction, % at 25 µM; actives 0.83% (n = 260,000);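 active = compounds whose cAMP rise, as percent of the full-agonist control response, exceeds 60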;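 note: rat C6 glioma line stably carrying human EP2 under a CMV promoter; the protocol text gives 20 µM as final concentration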
PGE2 EP2 inh – inhibitors of human EP2 prostaglandin E2 receptor; AID 1422; inhibition, % at 25 µM; actives 0.52% (n = 260,000); P43116; C6 glioma cells expressing human EP2, cAMP TR-FRET; cells stimulated with saturating PGE2;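 active = percent inhibition above 40 after rounding to a whole number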;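 note: rat C6 glioma host cells with rolipram phosphodiesterase inhibitor present; the protocol text gives 20 µM as final concentration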
Granule exo inh – lytic granule exocytosis inhibition; TALL-104 LAMP-1 surface exposure, flow cytometry; cells stimulated with thapsigargin and PMA; inhibition, % at 10 µM; actives 0.66% (n = 360,000); AID 651702;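 active = inhibition above about 55%, limit read from the data; inconclusive = no clear call, values can overlap the other calls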
MC4R barr conf – human MC4R beta-arrestin agonism confirmation. shares compounds with MC4R ag barr. U2OS MC4R beta-arrestin recruitment, luminescence; scaled DMSO 0%, Melanotan II 100%. activation, % at 8.9 µM. actives 31% (n = 2,400). AID 602192;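 active = mean activation across replicates above the hit cutoff set in the earlier primary screen, cut at about 8% in these data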
MOR-DOR barr ag – counter-screen for MC4R agonists: agonists of mu-delta opioid heterodimer | U2OS PathHunter beta-arrestin, beta-gal luminescence; percent of deltorphin B response, DMSO zero | AID 602194 | actives 5.8% (n = 2,400) | activation, % at 9.2 µM | shares compounds with MC4R ag barr;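 active = mean activation across replicates exceeds the hit threshold derived in the earlier primary screen, cut at about 18% in these data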
Target sequence (P35372 whole entry, looked up): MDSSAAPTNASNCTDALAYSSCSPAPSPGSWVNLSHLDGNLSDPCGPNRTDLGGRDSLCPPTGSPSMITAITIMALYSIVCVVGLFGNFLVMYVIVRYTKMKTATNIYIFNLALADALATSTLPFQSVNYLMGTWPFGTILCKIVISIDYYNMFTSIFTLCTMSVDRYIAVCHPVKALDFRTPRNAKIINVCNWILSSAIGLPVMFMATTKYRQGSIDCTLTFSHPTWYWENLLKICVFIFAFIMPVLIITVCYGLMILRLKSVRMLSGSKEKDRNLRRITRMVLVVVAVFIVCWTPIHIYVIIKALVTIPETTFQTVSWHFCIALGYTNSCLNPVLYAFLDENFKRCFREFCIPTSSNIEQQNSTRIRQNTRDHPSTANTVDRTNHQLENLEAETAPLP
Target sequence (P41143 whole entry, looked up): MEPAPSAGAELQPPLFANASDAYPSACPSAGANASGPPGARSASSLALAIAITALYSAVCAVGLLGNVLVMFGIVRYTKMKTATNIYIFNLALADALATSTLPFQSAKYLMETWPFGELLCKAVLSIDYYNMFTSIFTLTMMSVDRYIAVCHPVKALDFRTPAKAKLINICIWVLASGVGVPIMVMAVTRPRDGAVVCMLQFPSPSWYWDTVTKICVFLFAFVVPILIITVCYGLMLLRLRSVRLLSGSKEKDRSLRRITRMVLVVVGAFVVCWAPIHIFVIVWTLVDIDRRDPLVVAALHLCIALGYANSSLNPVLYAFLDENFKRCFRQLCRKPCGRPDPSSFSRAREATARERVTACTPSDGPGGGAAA
Numbers stand for hits; - = inactive; ? = inconclusive; . = no result shown; ! = not active in a repeat. An excerpt weighted towards active compounds, which were near 2.6% of everything screened.

SMILES | MC4R antag cAMP | T cell HTS | MC4R ag barr | EP2 mod | PGE2 EP2 inh | Granule exo inh | MC4R barr conf | MOR-DOR barr ag
CCCn1nc2cc(C(=O)NCCc3ccc(C)cc3)ccc2c1OCC | - | - | - | - | - | - | . | .
Cc1ccc(C(=O)Nc2cccc(C(F)(F)F)c2)cc1NC(=O)c1nccnc1N | - | - | 16.8 | - | - | - | - | 44.4!
C=CCOc1ccc(/C=C/C(=O)OCC(=O)NCC2CCCCC2)cc1 | - | - | 12 | . | . | - | - | -
CC(C)(C)c1ccc(C(=O)O/N=C(\N)c2ccccc2)cc1 | - | - | 16 | . | . | - | 8.4 | -
COc1cc(NC(=O)c2ccccc2)ccc1NC(=O)Cc1ccccc1 | - | - | - | . | . | - | . | .
Cc1onc(-c2ccccc2)c1C(=O)Nc1nc(-c2cc(F)ccc2F)cs1 | - | - | 33.8 | - | - | - | - | -
O=C(N/N=C/c1ccc(OCc2ccc(F)cc2)cc1)c1ccccc1 | - | - | - | - | - | - | . | .
COc1ccc(C(=O)CSc2nnc(-c3cc(C)cc(C)c3)o2)cc1 | - | - | 9.8 | - | - | - | - | -
O=C1CC(c2ccc3c(c2)OCO3)Sc2nc3ccccc3n21 (stereo not drawn) | - | - | - | - | . | - | . | .
COc1ccc(-c2cc(C(=O)Nc3ccccc3SC)no2)cc1OC | - | - | 39 | - | - | - | - | -
CN1C(C(=O)c2ccccc2)=C(N)c2ccccc2S1(=O)=O | - | - | - | - | - | - | . | .
CCOC(=O)c1[nH]c(C)c(C(=O)OC(C)C(=O)Nc2ncc(Cl)cc2Cl)c1C (stereo not drawn) | - | - | - | - | - | - | . | .
Cc1ccccc1OCc1nc(-c2ccc(NC(=O)c3ccco3)cc2)no1 | - | - | 23 | - | - | - | - | -
Cc1cc(C)cc(N(C(=O)c2ccc(Br)o2)C2C=CS(=O)(=O)C2)c1 (stereo not drawn) | - | - | - | - | - | - | . | .
Cc1ccc(N2CCN(C3=NC(=O)/C(=C\c4cn[nH]c4-c4ccccc4)S3)CC2)cc1 | - | - | 18 | - | - | - | - | -
CN1CCN(CCCNC(=O)c2ccc(/C=C3\Oc4ccccc4N(Cc4ccccc4F)C3=O)cc2)CC1 | - | - | - | . | . | - | . | .
Cc1ccsc1/C=N/n1c(-c2cc(-c3ccccc3)n[nH]2)n[nH]c1=S | - | - | 12 | - | - | - | - | -
CC(C)(C)c1ccc(OCc2ccc(C(=O)N/N=C/c3ccc(O)c(O)c3)cc2)cc1 | - | - | 25.3 | - | - | - | 9.8 | -
CCSc1nnc(NC(=O)C2CC2c2ccccc2)s1 (stereo not drawn) | - | - | 15 | - | - | - | - | -
Cc1ccc(Nc2nc(N)nc(CCl)n2)cc1 | - | - | 14 | - | - | - | 17 | 18
COc1ccc(CNC(=O)c2ccc(N3CCOCC3)c([N+](=O)[O-])c2)cc1 | - | - | - | - | - | - | . | .
Cc1ccc2nc(SCC(=O)Nc3cc(C)on3)c(C)cc2c1 | - | - | 11 | . | . | - | - | -
CCOc1ccccc1N1CCN(C(=O)CNC(=O)c2sc3ccccc3c2Cl)CC1 | - | - | - | . | . | - | . | .
N#Cc1ccc(C(=O)OCC(=O)NC2CCCC2)cc1 | - | - | - | . | . | - | . | .
Cc1ccc(-c2n[nH]c(=S)n2/N=C/c2sccc2C)cc1 | - | - | - | - | - | - | . | .
Cc1ccc(C(=O)NCCc2nnc(SCC(=O)Nc3nc(-c4ccccc4)cs3)n2C)cc1 | - | - | 21 | - | - | - | 8.9 | -
Cn1cc(-c2csc(C(O)(c3ccccc3)C(F)(F)F)n2)cn1 (stereo not drawn) | - | . | - | . | . | - | . | .
